Screening data: PubChem, The Scripps Research Institute Molecular Screening Center
TAAR1 antag: human TAAR1 antagonism. Q96RJ0. CHO RD-HGA16 TAAR1, Fluo-8 calcium fluorescence, antagonist. inhibition, % at 3 µM. 360,000 tested, 1.5% active;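 active = inhibition above a per-plate cutoff, the mean inhibition of test compounds on that plate plus 3 SD, cut at about 49% in these data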;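 also: 0% = DMSO plus EC80 beta-PEA response and 100% = DMSO alone without agonist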
Target sequence (Q96RJ0 whole entry, looked up): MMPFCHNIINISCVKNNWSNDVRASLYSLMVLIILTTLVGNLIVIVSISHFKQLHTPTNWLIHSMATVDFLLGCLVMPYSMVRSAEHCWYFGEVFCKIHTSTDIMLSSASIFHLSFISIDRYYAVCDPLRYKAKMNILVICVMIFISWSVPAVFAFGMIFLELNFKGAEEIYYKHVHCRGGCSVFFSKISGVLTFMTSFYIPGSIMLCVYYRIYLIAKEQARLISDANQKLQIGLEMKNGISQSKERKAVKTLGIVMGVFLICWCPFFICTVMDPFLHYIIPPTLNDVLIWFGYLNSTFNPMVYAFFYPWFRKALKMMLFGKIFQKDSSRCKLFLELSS
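System: CHO RD-HGA16 cells bearing hTAAR1. Reagent: EC80 β-phenethylamine stimulus. Schedule: seeding 17-24 h prior, 75-min 37 °C, 30-min RT dye loading. Signal: Fluo-8 intracellular calcium dye fluorescence, real-time kinetic reads. Read-out: % inhibition from peak post-agonist over basal fluorescence ratio. Benchmarks: vehicle wells and EC80 agonist wells. Replicates: n of 1.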
TAAR1 ag: agonists of human TAAR1. CHO RD-HGA16 TAAR1, Fluo-8 calcium fluorescence; vehicle wells 0%, saturating PEA agonist 100%. AID 624467. 360,000 tested, 0.99% active. Q96RJ0. activation, % at 3 µM;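 active = activation above the mean activation of all test compounds in the run plus 3 SD, cut at about 38% in these data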
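System: CHO-derived RD-HGA16 cells with stable Gα16 and human TAAR1. Times: 17-24 h plating, Fluo-8 75 min 37 °C, 30 min RT. Measured by: calcium-sensitive Fluo-8 signal, excitation 470-495, emission 515-575 nm. Read-out basis: % activation relative to PEA EC100 response. Control set: DMSO and PEA EC100. Repeats: no replicates (n 1).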
NS3 helicase inh: inhibitors of Hepatitis C virus NS3 helicase; inhibition, % at 10.9 µM; NS3 helicase DNA unwinding, Cy5 molecular beacon fluorescence; AID 1800; 290,000 tested, 0.56% active;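 active = inhibition above the mean of all tested compounds plus 3 SD, set per campaign, cut at about 35% in these data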;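 also: 0% = DMSO wells and 100% = thioflavine S control wells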
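System: NS3 helicase fragment of HCV / Schedule: 1 h at 25 °C / Control set: DMSO alone as 0% and 110 µM thioflavine S as 100% / Reagent: Cy5/quencher beacon DNA duplex and ATP to start / Technique: Cy5 fluorescence / Replication: singlicate / Evaluation: % inhibition of end-to-start signal ratio versus controls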
rCAG binder: r(CAG) repeat RNA binding; TO-PRO-1 dye displacement fluorescence; inhibition, % at 3 µM; 370,000 tested, 1.3% active;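 active = inhibition above the plate cutoff, the mean of all test compounds on that plate plus 3 SD, cut at about 35% in these data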;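 also: 0% = DMSO alone and 100% = 100 µM mitoxantrone as full dye displacement; higher means more dye released from RNA so lower well fluorescence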
core dimer inh: HCV core protein dimerization inhibition. TR-FRET GST/Flag-core106 dimerization, 1536-well. 300,000 tested, 0.33% active. inhibition, % at 5 µM;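 active = inhibition above the mean of all tested compounds plus 3 SD, set per screening campaign, cut at about 45% in these data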
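System – GST-tagged and Flag-tagged HCV core protein residues 1-106 · Repeats – one well for each compound · Technique – TR-FRET 671 and 617 nm emission · Doses – one concentration, 5 µM, in 0.5% DMSO · Times – 4 h, 22.5 °C incubation · Also added – Eu donor and XL665 acceptor anti-tag antibodies · Measure – percent inhibition of core106 dimerization signal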
TAAR1 ag conf: confirmation of human TAAR1 agonists. shares compounds with TAAR1 ag. CHO RD-HGA16 TAAR1, Fluo-8 calcium fluorescence; scaled: DMSO 0%, maximal phenethylamine 100%. activation, % at 3 µM. 2,400 tested, 82% active;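 active = activation above a cutoff set at the run's mean compound activation plus 3 SD, cut at about 39% in these data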
Ga16 ag counter: counter-screen for TAAR1 agonists: nonselective agonists in parental cells. shares compounds with TAAR1 ag. CHO-Ga16 parental, Fluo-8 calcium fluorescence; normalized to maximal ATP response, DMSO zero. activation, % at 3 µM. 2,400 tested, 50% active;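 active = activation above the run cutoff, the mean activation over all tested wells plus 3 SD, cut at about 12% in these data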;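 also: 0% = DMSO wells and 100% = maximal ATP response on the peak over basal ratio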
TAAR1 desensitize: counter-screen for human TAAR1 agonists: agonists that desensitize TAAR1. 2,400 tested, 46% active. CHO RD-HGA16 hTAAR1, Fluo-8 calcium, beta-PEA response inhibition. AID 651951. inhibition, % at 3 µM. shares compounds with TAAR1 ag;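 active = inhibition above the run cutoff, the mean inhibition of all test compounds plus 3 SD, cut at about 49% in these data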;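 also: beta-PEA stimulus applied at its EC80; loss of beta-PEA calcium signal after compound pretreatment read as receptor desensitization; 0% = DMSO with beta-PEA at EC80 and 100% = DMSO alone without agonist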
Ga16 antag count: counter-screen for TAAR1 agonists: nonselective Ga16 antagonists; shares compounds with TAAR1 ag; CHO-Ga16 ATP-induced calcium, Fluo-8 fluorescence; 2,400 tested, 39% active; inhibition, % at 3 µM;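 active = inhibition above the plate's mean compound inhibition plus 3 SD, computed per plate, cut at about 22% in these data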;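 also: 0% = EC80 ATP with DMSO and 100% = DMSO wells without ATP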
An asterisk follows results filed as active; nt = no result shown; ! = not confirmed by another sample. This is a sample that favours compounds with a hit; in the whole collection about 3.7% have one here.

SMILES	TAAR1 antag	TAAR1 ag	NS3 helicase inh	rCAG binder	core dimer inh	TAAR1 ag conf	Ga16 ag counter	TAAR1 desensitize	Ga16 antag count
O=C(N/N=C/c1c(O)n(CCc2ccc(F)cc2)c(=O)[nH]c1=O)c1ccccc1	-55.5	0.8	-2.3	6.0	5.2	nt	nt	nt	nt
Cc1cccc(N2C(=O)/C(=C/N3CCN(C(=O)c4ccco4)CC3)C(=O)NC2=S)c1	-13.7	49.1*	-0.1	17.6	-2.0	60.7*	0.4	3.8	4.5
COc1ccccc1CCNCc1cc2c(cc1[N+](=O)[O-])OCO2	nt	nt	6.7	-2.3	-0.5	nt	3.3	nt	7.2
O=C(Nc1ccc(Cl)cc1)Nc1nccs1	32.7	50.0*	2.0	20.4	0.3	56.2*	7.8	34.3	22.0*
CCOC(=O)C(O)(c1ccc(NC(=S)NC(=O)c2ccc(Cl)cc2Cl)c(C)c1)C(F)(F)F (stereo not given)	99.2*	76.1*	2.3	-2.5	4.1	95.8*	55.7*	106.6*	84.6*
Cc1cccc(CCNCc2cc3ccc(C)cc3[nH]c2=O)c1	70.4*	82.8*	-9.4	6.4	-1.6	99.7*	5.2	93.0*	-0.9
CC(Cc1ccc(O)cc1)NCC(O)c1cc(O)cc(O)c1 (stereo not given)	-19.6	0.9	nt	1.7	1.4	nt	nt	nt	nt
Clc1cc(Cl)cc(CN2Cc3cc(Br)ccc3-n3nncc3C2)c1	-23.5	-1.9	nt	2.1	nt	nt	nt	nt	nt
COc1ccc(Cn2c(O)c(/C=N/NC(=O)c3ccccc3)c(=O)[nH]c2=O)cc1	-2.8	7.1	16.6	29.9	-8.4	nt	nt	nt	nt
O=C(NCCN1CCC2(CC1)C(=O)NCN2c1ccccc1)c1ccc(Cl)c(Cl)c1	106.1*	113.2*	nt	1.7	nt	124.3*	94.8*	106.8*	102.8*
C=CC[C@@H](C)CC(=O)C(CCCN=[N+]=[N-])SOOc1ccccc1 (stereo not given in full)	-7.6	-0.8	nt	-5.3	-3.1	nt	nt	nt	nt
Cc1cc(C)c(NC2=NCCS2)cc1C	8.2	3.5	nt	1.5	nt	nt	nt	nt	nt
CC1CN=C(NC(C)c2ccccc2)S1 (stereo not given)	-5.8	5.4	4.7	2.5	3.5	nt	nt	nt	nt
CCCCCn1c(=O)c(C(=O)Nc2ncccc2C)c(O)c2ccccc21	10.7	54.1*	-20.2	3.2	13.2	54.0*	86.3*	35.3	43.6*
O=[N+]([O-])c1cccc(O)c1	-6.3	2.2	nt	0.9	nt	nt	nt	nt	nt
Cc1ccc(C(=O)NCCN2CCC3(CC2)C(=O)NCN3c2ccccc2)cc1	98.7*	86.5*	nt	3.3	nt	52.8*	41.2*	98.2*	83.9*
C[C@H](Cc1ccc(OCC(=O)O)cc1)NC[C@H](O)c1cccc(Cl)c1	-6.4	7.0	nt	2.8	nt	nt	nt	nt	nt
COOCC1(C(=O)OC)C[C@H](c2ccc(OC)cc2)N(Cc2ccccc2OC)[C@@H]1c1ccccc1C (stereo not given in full)	-13.1	-0.9	nt	5.4	nt	nt	nt	nt	nt
O=C(Nc1nccs1)C(Cl)(Cl)Cl	10.9	9.6	2.2	1.1	0.2	nt	nt	nt	nt
CC(=NCCc1ccccc1)c1c(O)[nH]c(=O)[nH]c1=O	-23.2	26.2	11.6	-8.8	-6.7	nt	nt	nt	nt
CCCCn1c(=O)c(C(=O)Nc2ccccc2C)c(O)c2ccccc21	nt	nt	10.0	nt	-10.1	nt	nt	nt	nt
CC(Cc1ccccc1)N(C)CC1C(=O)C2CCC1C2 (stereo not given)	13.1	56.4*	nt	1.8	nt	50.9*	-0.1	4.4	7.9
CC1CN(CC(=O)c2ccccc2Cl)CC(C)O1 (stereo not given)	54.2*	84.8*	9.6	2.8	-4.2	105.8*	2.8	43.5	-10.3
CN1C(=O)CCS(=O)(=O)C1c1ccc(Cl)cc1 (stereo not given)	nt	nt	nt	-0.4	nt	nt	nt	nt	nt
O=C1NC(=S)N(c2ccc(Br)cc2)C(=O)/C1=C/N1CCN(C(=O)c2ccco2)CC1	10.8	32.2	4.0	26.2	0.1	nt	nt	nt	nt
SMILES	TAAR1 antag	TAAR1 ag	NS3 helicase inh	rCAG binder	core dimer inh	TAAR1 ag conf	Ga16 ag counter	TAAR1 desensitize	Ga16 antag count
CN1CC(C(=O)c2cccs2)C(c2ccc(Cl)cc2)C1 (stereo not given)	-23.0	0.9	-6.5	0.5	-1.1	nt	nt	nt	nt
COc1cccc(NP2(=O)OCC(C)([N+](=O)[O-])CO2)c1 (stereo not given)	-3.5	2.8	nt	0.5	nt	nt	nt	nt	nt
COc1ccc(CNCCc2ccccc2F)c(OC)c1C	73.2*	84.5*	-33.9	1.5	9.2	92.7*	8.0	79.6*	10.2
COc1cc(/C=C/[N+](=O)[O-])ccc1O	5.7	14.2	0.4	15.6	-7.1	nt	nt	nt	nt
CC(N)Cc1ccc(O)cc1 (stereo not given)	54.1*!	96.0*	nt	9.4	nt	94.1*	2.5	83.9*	4.6
CCCCOc1ccc(CCN)cc1Cl	67.3*	86.6*	-41.6	12.2	-2.6	98.9*	17.9*	84.1*	12.0
O=C(O)C1C2c3ccccc3C(O)C1(C(=O)O)c1ccccc12 (stereo not given)	-16.0	6.5	nt	2.8	nt	nt	nt	nt	nt
CCOC(=O)C(O)(c1ccc(NC(=S)NC(=O)c2ccc(Cl)cc2Cl)cc1)C(F)(F)F (stereo not given)	79.2*	78.3*	-3.8	-1.0	4.8	74.5*	44.9*	93.1*	73.2*
CC(C)Oc1ccc(CCN)cc1Cl	-27.7	51.7*	-6.5	-0.3	-10.2	67.5*	10.9	11.2	2.1
CCC1(C)OC(c2ccccc2)=C/C(=C/C=C2C(=O)NC(=O)NC2=O)O1 (stereo not given)	67.9*	70.2*	-0.1	-67.9	nt	20.3	23.7*	25.6	41.9*
CC1CCN(CC(=O)c2ccccc2Cl)CC1	-14.1	4.4	0.2	-1.5	4.7	nt	nt	nt	nt
COC(=O)C1=C(c2ccc(OCc3ccccc3)cc2)C[C@@H]2CC[C@H]1N2C(=O)NCCCCc1ccccc1	1.4	1.4	nt	2.6	nt	nt	nt	nt	nt
CCN(CC)c1ccc(/C=C2/C(=O)NC(=O)N(Cc3ccco3)C2=O)cc1	20.7	44.9*	30.0	29.9	13.2	66.1*	30.0*	41.4	34.3*
Cc1ccc(N2C(=O)/C(=C/N3CCN(C(=O)c4ccco4)CC3)C(=O)NC2=S)cc1C	-7.2	56.1*	13.4	24.7	-0.3	73.4*	0.6	5.9	1.9
O=C(NCCN1CCC2(CC1)C(=O)NCN2c1ccccc1)c1ccc(OC(F)(F)F)cc1	96.2*	53.6*	nt	2.5	nt	44.6*	40.5*	101.8*	98.3*
S=C(NCCc1ccccc1)N1Cc2ccc(Br)cc2-n2nncc2C1	34.4	60.5*	nt	4.7	nt	38.2*	2.8	21.7	19.0
Cn1cccc1CNCCc1ccccc1	nt	nt	-4.8	nt	-10.8	nt	nt	nt	nt
